This is an account of results in ChEMBL document CHEMBL3044625, “Non-target-site-based resistance to ALS-inhibiting herbicides in six Bromus rigidus populations from Western Australian cropping fields” (Pest Manag Sci, 2012).

Holding throughout (format): functional
Experiment [1] has as its system Bromus diandrus var. rigidus. In words: Herbicidal activity against ALS-inhibiting herbicide-resistant two-leaf stage Bromus diandrus var. rigidus biotype R1 seedlings exposed to compound spraying measured 28 days after compound spraying. In a few lines: (§1)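 Seedlings germinated on 1% water agar (7–10 days, ambient) were sprayed at the 2–3-leaf stage with a sulfonylurea at 1.875–240 g ha−1, with no malathion. Percent survival was scored with three replicate treatments. LD50 came from non-linear regression, and R/S is the ratio of resistant to susceptible LD50.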

For experiment [2], the system named is Bromus diandrus var. rigidus. In words: Resistance index, ratio of LD50 for ALS-inhibiting herbicide-resistant two-leaf stage Bromus diandrus var. rigidus biotype R5 to ALS-inhibiting herbicide-susceptible two-leaf stage Bromus diandrus var. rigidus. In a few lines:
as §1

Experiment [3] has as its system Bromus diandrus var. rigidus. Put plainly: Resistance index, ratio of LD50 for ALS-inhibiting herbicide-resistant two-leaf stage Bromus diandrus var. rigidus biotype R6 to ALS-inhibiting herbicide-susceptible two-leaf stage Bromus diandrus var. rigidus. In a few lines: as §1
For experiment [4], the system named is Bromus diandrus var. rigidus. Put plainly: Resistance index, ratio of LD50 for ALS-inhibiting herbicide-resistant two-leaf stage Bromus diandrus var. rigidus biotype R1 to ALS-inhibiting herbicide-susceptible two-leaf stage Bromus diandrus var. rigidus. In a few lines:
as §1

Experiment [5] relates to Bromus diandrus var. rigidus. In words: Resistance index, ratio of LD50 for ALS-inhibiting herbicide-resistant two-leaf stage Bromus diandrus var. rigidus biotype R2 to ALS-inhibiting herbicide-susceptible two-leaf stage Bromus diandrus var. rigidus. A digest of the protocol:
as §1

Experiment [6] has as its system Bromus diandrus var. rigidus. In words: Herbicidal activity against ALS-inhibiting herbicide-susceptible two-leaf stage Bromus diandrus var. rigidus seedlings exposed to compound spraying measured 28 days after compound spraying. A digest of the protocol: as §1
Experiment [7] concerns Bromus diandrus var. rigidus. In words: Herbicidal activity against ALS-inhibiting herbicide-resistant two-leaf stage Bromus diandrus var. rigidus biotype R3 seedlings exposed to compound spraying measured 28 days after compound spraying. In a few lines:
as §1

The subject of experiment [8] is Bromus diandrus var. rigidus. Put plainly: Resistance index, ratio of LD50 for ALS-inhibiting herbicide-resistant two-leaf stage Bromus diandrus var. rigidus biotype R3 to ALS-inhibiting herbicide-susceptible two-leaf stage Bromus diandrus var. rigidus. In a few lines: as §1
Experiment [9] has as its system Bromus diandrus var. rigidus. Put plainly: Herbicidal activity against ALS-inhibiting herbicide-resistant two-leaf stage Bromus diandrus var. rigidus biotype R6 seedlings exposed to compound spraying measured 28 days after compound spraying. A digest of the protocol: as §1
Experiment [10] concerns Bromus diandrus var. rigidus. Put plainly: Herbicidal activity against ALS-inhibiting herbicide-resistant two-leaf stage Bromus diandrus var. rigidus biotype R5 seedlings exposed to compound spraying measured 28 days after compound spraying. In a few lines: as §1
The subject of experiment [11] is Bromus diandrus var. rigidus. Put plainly: Resistance index, ratio of LD50 for ALS-inhibiting herbicide-resistant two-leaf stage Bromus diandrus var. rigidus biotype R4 to ALS-inhibiting herbicide-susceptible two-leaf stage Bromus diandrus var. rigidus. A digest of the protocol:
as §1

The test system of experiment [12] is Bromus diandrus var. rigidus. In words: Herbicidal activity against ALS-inhibiting herbicide-resistant two-leaf stage Bromus diandrus var. rigidus biotype R2 seedlings exposed to compound spraying measured 28 days after compound spraying. A digest of the protocol: as §1
In experiment [13] the test system is Bromus diandrus var. rigidus. In words: Herbicidal activity against ALS-inhibiting herbicide-resistant two-leaf stage Bromus diandrus var. rigidus biotype R4 seedlings exposed to compound spraying measured 28 days after compound spraying. In a few lines:
as §1

As for `Cc1cc(C)nc(NC(=O)NS(=O)(=O)c2ccccc2C(=O)O)n1` [SULFOMETURON], the LD50 in experiment [1] is 30 g/ha; in experiment [6] it was 10 g/ha; in [7], 31 g/ha; in [9], 41 g/ha; in [10], 38 g/ha; in experiment [12], 33 g/ha. The LD50 in experiment [13] is reported as 30 g/ha. Moreover, the Ratio in [2] is 3.8; in experiment [3], 4.1; in experiment [4] it was 3; in [5], 3.3; in experiment [8], 3.1; in experiment [11] it was 3.
